Test system: MS2 coat protein
Assay: apparent Kd, MS2 coat protein; higher = weaker binding; RNA-MaP array
In short: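 Designed RNAs were transcribed on an Illumina sequencing chip from sequenced DNA templates. They were incubated at room temperature with fluorescently labeled MS2 coat protein at 1.5 nM to 3 μM, for 0.8–1.5 h at the lowest to 10–20 min at the highest concentrations, in Tris-HCl pH 7.5 buffer with KCl, MgCl2, BSA, DTT, tRNA and Tween20, with or without input ligand. Apparent Kd is the median of per-cluster binding-curve fits. Designs measured on fewer than 10 clusters were excluded.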

[1] = designed as: OFF switch for flavin mononucleotide, no ligand
[2] = ligand present: flavin mononucleotide, designed as: OFF switch for flavin mononucleotide
[3] = designed as: OFF switch for tryptophan, no ligand
[4] = ligand present: tryptophan, designed as: OFF switch for tryptophan
[5] = designed as: ON switch for flavin mononucleotide, no ligand
[6] = ligand present: flavin mononucleotide, designed as: ON switch for flavin mononucleotide
[7] = designed as: ON switch for tryptophan, no ligand
[8] = ligand present: tryptophan, designed as: ON switch for tryptophan

“ACAUGAGGAUCACCCAUGUUCUCAAGUAUAAUAGAUAAAUCAAGAAGGGCUAAUCGACCGAAUAAGCAGGAUAUUGUGAUAUGG” was tested. Which “apparent Kd” value [1] did it give?
Its value is 18.3 nM.

What about the “apparent Kd” value [2] of the same sequence?
The value was 21.2 nM.

What does the source list for “UUGAUCUCGUAGAAGGGAGAGAUUGAGGGCUUCUCAGGAUAUACGAAUCCUCUGUGGCUAUGUUACAUGAGGAUCACCCAUGUC”?
apparent Kd [1]: 791 nM; apparent Kd [2]: 355 nM

With “CAUCGUCGGUCGGCCGCCACUACUGGACAUGAGGAUCACCCAUGUGGCCCGCUGUAUUAACCGCGUAGGACCGGGACGGGAGGUA” as the sequence, how does the “apparent Kd” value [3] read?
Its value is 30 nM.

What about the “apparent Kd” value [4] of the same sequence?
The value was 32.9 nM.

For “GCCUAGGGUCAAGGAUAUCACCCAGUGGUCCGUACAUGAGGAUCACCCAUGUCACCGGGAACGGGUGAGAAGGUGAAAAGUCGA”, which “apparent Kd” value [5] is on record?
Its value is 13.9 nM.

What about the “apparent Kd” value [6] of the same sequence?
Its value is 9.93 nM.

“AUGGGUACCACAGGAUAUUAGUAACACAUGAGGAUCACCCAUGUUUUACCGCUUGAAGCUUAGACUAAGAAGGGUGGCUUAGAA” was tested. Which “apparent Kd” value [5] did it give?
Its value is 55.1 nM.

What about the “apparent Kd” value [6] of the same sequence?
Its value is 23.9 nM.

How did the “apparent Kd” value [1] turn out when “CCGUAUCGACCAGGAUAUUCAAUAGCGCCACAUGAGGAUCACCCAUGUUUAUAUCUUCAUGGAAGGAAGAAGGGGUACAAGCGG” was run?
Its value is 199 nM.

And the “apparent Kd” value [2]?
The value was 240 nM.

What does the source list for “ACCUCGUAAGGAUAUAGAUGCCCGUACACAACAACAGAACUCUAGAAGGUACAUGAGGAUCACCCAUGUUGAUG”?
apparent Kd [1]: 21.5 nM; apparent Kd [2]: 20.9 nM

Which results are given for “CAGUCUCUAGCGGCCGCCACUGUUCUGCUGGUGCUGCUGAACGAACAUGAGGAUCACCCAUGUCUCAGGACCGGGCUUCAGACUC”?
apparent Kd [7]: 26.1 nM; apparent Kd [8]: 26.9 nM

For “AAAUGUACGAAGAAGGCUCUGCCACUGGCCGAGAGAGGAUAUUCACACAUGAGGAUCACCCAUGUCGAACAAAGUACACAGAGC”, which “apparent Kd” value [5] is on record?
Its value is 8.43 nM.

And the “apparent Kd” value [6]?
The value was 7.06 nM.

How did the “apparent Kd” value [3] turn out when “GCUACACAGGACCGUACUAAGGAUUCGCCUCGAGGACCGGUACGGCCGCCACUCGUUGCGCGACAUGAGGAUCACCCAUGUGUUC” was run?
Its value is 46 nM.

What about the “apparent Kd” value [4] of the same sequence?
Its value is 36.7 nM.

Which results are given for “CUCUGCUACCGGACUGGUUGGACAUGAGGAUCACCCAUGUACGAGGAUAUACGAAGAAGAACCAGGUAGAAGGCGUUUGGGUAC”?
apparent Kd [1]: 14.4 nM; apparent Kd [2]: 28.1 nM

“UCUUUCUUUAAAGAACACAUGAGGAUCACCCAUGUUCAAGGGCAGGAUAUGAGUAUCUGUUCGGAUCAGAAGGGCCCAACAGGU” was tested. Which “apparent Kd” value [5] did it give?
Its value is 36 nM.

And the “apparent Kd” value [6]?
The value was 29.5 nM.

With “UGCGGACAUGAGGAUCACCCAUGUGCGGAUACCAGCAGCCGGCUCUGCCCUUGGCAGCCGCUACCCUUGCACGUUUAACGAUCCA” as the sequence, how does the “apparent Kd” value (designed as: ON switch for theophylline, no ligand) read?
Its value is 37.8 nM.

What about the “apparent Kd” value (ligand present: theophylline, designed as: ON switch for theophylline) of the same sequence?
Its value is 36.7 nM.

For “GGUCCCGUAGGAUAUUGCUCAUUGUACAUGAGGAUCACCCAUGUGACUACACUGCACUGGCAAGAAGGACGUUGAU”, which “apparent Kd” value [1] is on record?
The value was 83.2 nM.

What about the “apparent Kd” value [2] of the same sequence?
Its value is 50.2 nM.

What does the source list for “GUCUCACAGAUAGGAUAUGGUUUUCACAUGAGGAUCACCCAUGUAAAUCCUAAAGUAAGUGGAGGCCAGAAGGAUCCGGUACAG”?
apparent Kd [1]: 32.2 nM; apparent Kd [2]: 35.1 nM

Which results are given for “UGUAUAGCGGCAGGAUAUGAGAGUGUAGGUGCUUCAGAAGGGCCAUGUGACGCUUUAAAUGGGACACAUGAGGAUCACCCAUGU”?
apparent Kd [1]: 18 nM; apparent Kd [2]: 13.5 nM

How did the “apparent Kd” value [5] turn out when “GUGUACAUGAGGAUCACCCAUGUGAGAGCCACAUAGGGCCAGAAGGAUAUCUAUACUACCGCGUCAGAGAAGGUCUGUUGAUUU” was run?
Its value is 33.2 nM.

What about the “apparent Kd” value [6] of the same sequence?
Its value is 24.9 nM.

For “GAUUUGUGAGGAUAUCAUUAGAAACAAGUAUGAGGCGAAAGUGAGAAGGCACAUGAGGAUCACCCAUGUUGGAA”, which “apparent Kd” value [1] is on record?
The value was 15 nM.

And the “apparent Kd” value [2]?
Its value is 15.7 nM.

How did the “apparent Kd” value [5] turn out when “GGCGAGACCCAGAAGGUUCGUCCGGAUCCGCGAUAAUACAUGAGGAUCACCCAUGUAAGACCGGGAAAGGAUAUGGGAACAGCG” was run?
Its value is 6.54 nM.

What about the “apparent Kd” value [6] of the same sequence?
Its value is 6.02 nM.

With “GAGCACUUAGGAUAUUGGUUGACACACAUGAGGAUCACCCAUGUGAUUCCUGCCUUUAACCAAGAAGGAAGAGUAU” as the sequence, how does the “apparent Kd” value [1] read?
Its value is 14.7 nM.

What about the “apparent Kd” value [2] of the same sequence?
The value was 13.5 nM.

What does the source list for “AGUCAAAAUUAGAAGGAGCGUUGACCCUGUUAGCUAGGAUAUAAUUCAUGCGAACAUGAGGAUCACCCAUGUAGACGUACCAAC”?
apparent Kd [5]: 86.5 nM; apparent Kd [6]: 44.9 nM

What does the source list for “UACGUGGAUGCGGCCGCCACUGCUCUGAGCGAGUUGCUCUAUGGACAUGAGGAUCACCCAUGUCACAGGACCGGGCACGCUUUAA”?
apparent Kd [7]: 10.4 nM; apparent Kd [8]: 9.67 nM

Which results are given for “UAUUGAAUCCUCCCGACAUGAGGAUCACCCAUGUUACCUGCGCAGGAUAUCGUAUGUAUACCCGGCGAGAAGGGCGCUAGCGAG”?
apparent Kd [1]: 213 nM; apparent Kd [2]: 160 nM

What does the source list for “GAUACGCAGUCGGCCGCCACUUGCUAAGGUGACAAACCAAAACAUGAGGAUCACCCAUGUCUGAUAAGGACCGGGACCACCAUGG”?
apparent Kd [7]: 79.5 nM; apparent Kd [8]: 81.1 nM

With “ACGUGGCAACAUGAGGAUCACCCAUGUAAAGAUAAUGAUUACAGAAGGCCCGGAGGAAGGCAAAGGGAGGAUAUGUGUGCCUAC” as the sequence, how does the “apparent Kd” value [5] read?
The value was 29.8 nM.

What about the “apparent Kd” value [6] of the same sequence?
Its value is 12.7 nM.

Which results are given for “CCAUGAAGAUAGGAUAUAGGUCGAGUUCCCGAACAAGAAGGAUCGACAUGAGGAUCACCCAUGUGCAUCCAUGA”?
apparent Kd [1]: 27.1 nM; apparent Kd [2]: 21.1 nM

— the EternaBench riboswitch data
